# Sampled rows, rich in hits. Any-hit rate of the full collection: about 1.8%.
# proCasp3 act: activators of human procaspase-3 D3A mutant, primary screen, biochemical, absorbance, PC-3 D3A mutant, single concentration | recombinant procaspase-3 D3A, Ac-DEVD-pNA absorbance 405 nm | activation, % at 8.5 µM | 330,000 compounds, 0.11% hits | AID 463141, 2010;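 active means activation above the mean of all tested compounds plus 3 SD, cut at about 21% in these data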;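 further: 0% = DMSO alone and 100% = DMSO wells spiked with extra 5 µM PC-3 D3A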
# Target sequence (P42574 whole entry D9A/D28A/D175A): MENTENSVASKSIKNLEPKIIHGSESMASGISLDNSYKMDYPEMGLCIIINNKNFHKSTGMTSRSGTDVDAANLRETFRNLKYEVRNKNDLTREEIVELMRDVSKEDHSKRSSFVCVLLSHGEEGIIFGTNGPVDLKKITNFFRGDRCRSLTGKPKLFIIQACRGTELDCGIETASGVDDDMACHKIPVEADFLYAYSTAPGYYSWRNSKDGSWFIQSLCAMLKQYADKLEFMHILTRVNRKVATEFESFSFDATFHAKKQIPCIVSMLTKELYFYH
#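 System: Procaspase-3 D3A mutant. Medium: Zinc-free 300 mM NaCl, 50 mM HEPES, 0.01% Triton X-100. Schedule: 1 h preincubation plus 2 h reaction at 25 °C. Measured by: 405 nm absorbance of p-nitroaniline, reads at 0 and 120 min. Read-out: percent activation relative to control range.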
# proCasp7 act: procaspase-7 activators, primary screen, counter-screen for procaspase-3 activator project, biochemical, absorbance, HTS, human | Caspase-7 (Homo sapiens), P55210 | activation, % at 8.5 µM | AID 463210, 2010 | recombinant procaspase-7, Ac-DEVD-pNA absorbance 405 nm; D23A/D198A/D206A triple mutant, cannot self-cleave; scale: DMSO 0, 5 µM enzyme 100 | 330,000 compounds, 0.093% hits;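 active means percent activation above the screen-wide mean plus 3 SD, cut at about 25% in these data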
#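 Assay system: Uncleavable procaspase-7 mutant enzyme / Input: 2 µM procaspase-7 mutant as dispensed / Dosing: single nominal 8.5 µM compound dose, 0.8% DMSO final / Timing: 1 h enzyme–compound preincubation and 2 h substrate reaction, both 25 °C / Detection: p-Nitroaniline absorbance at 405 nm, read at 0 and 120 min / Replication: singlicate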
# EBNA-1 inh: EBNA-1 DNA-binding inhibitors, primary screen, biochemical, fluorescence polarization; 300,000 compounds, 0.34% hits; inhibition, % at 14.8 µM; in the data active means inhibition above about 28%
# Apaf-1 inh: inhibitors of human Apaf-1 apoptosome, primary screen, biochemical, DEVD-Rh110 fluorescence, uHTS; Apoptotic protease-activating factor 1 (Homo sapiens), O14727; reconstituted apoptosome caspase-3 activity; inhibition, % at 20 µM; 330,000 compounds, 0.71% hits; active means inhibition of at least 40% at 20 µM;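 further: plate controls were DMSO wells for no effect and DEVD-CHO caspase inhibitor wells for full effect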
#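 detection = Rh110 fluorescence intensity | test system = biochemical Apaf-1 apoptosome reconstitution | also added = cytochrome c and DEVD-Rh110 substrate | schedule = 30 min plus 50 min, RT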
# ZTA counter: counter-screen for EBNA-1 inhibitors: inhibitors of Epstein-Barr virus ZTA | P03206 | inhibition, % at 11 µM | ZTA-DNA binding, fluorescence polarization | 320,000 compounds, 0.15% hits | AID 2234; in the data active means inhibition above about 33%
# GSTO1 counter: inhibitors of recombinant GSTO1, primary screen, counter-screen for RBBP9 inhibitor project, biochemical, fluorescence polarization | Glutathione S-transferase omega-1 (Homo sapiens), P78417 | activity-based probe fluorescence polarization | inhibition, % at 5.96 µM | 300,000 compounds, 1.1% hits | AID 1974, 2009;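 active means inhibition above the campaign mean inhibition plus 3 SD, cut at about 35% in these data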;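 further: 0% = GSTO1-1 with DMSO and 100% = wells lacking GSTO1-1 enzyme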
# Target sequence (P78417 whole entry, looked up): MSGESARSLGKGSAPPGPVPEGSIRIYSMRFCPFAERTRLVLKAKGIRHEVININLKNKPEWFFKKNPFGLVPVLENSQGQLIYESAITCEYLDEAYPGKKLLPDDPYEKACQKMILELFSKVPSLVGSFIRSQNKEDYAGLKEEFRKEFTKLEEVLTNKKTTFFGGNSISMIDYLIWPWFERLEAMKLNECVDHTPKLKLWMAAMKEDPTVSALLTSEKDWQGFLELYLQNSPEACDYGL
# * hit, by the source's call; / = no result given.
SMILES,proCasp3 act,proCasp7 act,EBNA-1 inh,Apaf-1 inh,ZTA counter,GSTO1 counter
CC(=O)[C@@H]1[C@@H]2C(=O)N(Cc3ccccc3)C(=O)[C@@H]2C2c3ccccc3C=CN21 (some centres not stated),-4,-8,-3,67*,6,30
O=C(Nc1ccc(N2CCOCC2)cc1N1CCOCC1)c1ccc([N+](=O)[O-])cc1,-3,-2,-7,13,-3,6
Cc1ccc(C(=O)OCC(=O)NNC(=O)COc2ccc(Cl)cc2)c(O)c1,4,0,8,2,-6,2
O=C1CSC(=S)N1/N=C/c1cc(Br)c(O)c(Br)c1,-16,-18,-3,/,-2,-42
CC(C)n1ncc2c(C(=O)Nc3cccc(S(=O)(=O)N(C)C)c3)cc(C3CC3)nc21,6,5,/,1,-8,/
CCOC(=O)C(C(C)=O)c1c(Br)c(O)c(O)c2c(C(=O)c3ccc(C)cc3)coc12 (configuration not stated),-15,-27,8,7,9,67*
CN1CC=C2C(C#N)=C(N)C(C#N)(C#N)[C@H](c3ccoc3)[C@H]2C1,-5,-2,-2,25,-9,41*
Cc1ccc(N2CCN(S(=O)(=O)c3ccc4oc(=O)ccc4c3)CC2)c(C)c1,-10,2,-6,23,-14,2
O=C(O)CCCNc1cc(N2CCC3(CC2)OCCO3)c2noc3c2c1C(=O)c1ccccc1-3,-4,-12,93*,-11,143*,54*
O=C(CCl)NC1CCCc2ccccc21 (configuration not stated),-4,-1,-8,-4,-24,72*
O=C(COC(=O)c1ccccc1-n1cnnn1)c1ccc(F)cc1,-1,-3,-4,-7,-10,3
CCCc1cc(NC(=O)CCl)n(-c2ccccc2)n1,0,-2,7,-3,7,101*
N#CC1=C(N)C(C#N)(C#N)[C@H](c2ccoc2)[C@H]2CN(Cc3ccccc3)CC=C12,-3,-8,-4,59*,9,24
COc1ccc(Cc2nc3ccc(C(=O)NCCc4cccc(C)n4)cc3o2)cc1,1,8,-2,-9,-9,-7
Cc1ccc(N(CC(=O)Nc2ccc(C)cn2)S(=O)(=O)c2c(C)nn(C)c2C)cc1,-8,-1,-3,9,-8,36*
O=C(COc1ccc(NC(=O)c2ccccc2)cc1)c1ccccc1,1,4,6,10,-22,-3
Cc1ccc(C2=NN(C(=O)CCC(=O)O)C(c3cccs3)C2)cc1 (configuration not stated),-5,2,11,-16,8,-1
CC(=O)OCC1(C)CN(c2ccccc2)N(C(=O)c2ccc(F)cc2)C1=O (configuration not stated),4,13,7,-9,4,36*
O=c1cc(N=Nc2ccc(Cl)cc2)[nH]c(=O)[nH]1,-4,-13,6,/,-4,47*
C=CCC1(CC=C)CCCN1C(=O)c1cc(COc2ccc(C)nc2)on1,0,3,-2,12,-7,-1
CSCCC(NC(=O)c1ccco1)C(=O)NNC(=O)c1n[nH]c(=O)c2ccccc12 (configuration not stated),4,1,/,-10,/,/
O=C1CCCCN1CCCC(=O)N1CCCC(Nc2ccccc2)C1 (configuration not stated),6,-2,16,8,-6,8
Cc1ccc(NC(=O)c2ccc(NCCc3ccccc3)c([N+](=O)[O-])c2)cc1F,4,-9,-3,-10,-11,-4
CC[C@@H](C)[C@@H]1CN([C@@H](CN2CCC[C@H]2CN2C(N)=NC[C@H]2CC(C)C)C(C)C)C(=N)N1CCCC1CCCC1,-3,4,/,39,/,/
Cc1ccc(NC(=O)C(c2ccccc2)N2CCN(CC(=O)NC3CC3)CC2)cc1 (configuration not stated),8,-5,/,-2,-1,/
SMILES,proCasp3 act,proCasp7 act,EBNA-1 inh,Apaf-1 inh,ZTA counter,GSTO1 counter
CC(C)CC(=O)O/N=C1\C(=O)N(Cc2ccc(Cl)cc2)c2ccc([N+](=O)[O-])cc21,1,5,-8,18,-9,40*
O=C(NN1C(=O)/C(=C/C=C/c2ccco2)SC1=S)c1ccncc1,-20,-27,51*,26,74*,-23
CC(C)(C)C(=O)NC1=NN(c2c(Cl)cc(Cl)cc2Cl)C(=O)C1,2,0,-3,68*,-1,14
CCCCOc1ccc(C(=O)OCC(=O)N2CCOCC2)cc1,10,-6,8,3,-3,11
CSc1nsc(SCC(=O)Nc2nc3ccc(C)cc3s2)n1,-1,1,32*,-4,10,3
Cc1ccc(N2C(=O)[C@@H]3[C@H](C2=O)C2c4ccccc4C=CN2[C@@H]3C(=O)c2ccco2)c(C)c1 (some centres not stated),-21,-14,-1,87*,-2,28
COc1ccc(O)c(N)c1,/,/,/,76*,/,/
COc1cccc(C2C(C(=O)Nc3nc4ccccc4s3)=C(C)NC3=C2C(=O)CC(C)(C)C3)c1OC (configuration not stated),45*,23,-3,10,-18,-9
O=C(OCC(=O)N1CCCC1=O)c1cc2ccccc2o1,6,7,/,7,11,/
O=C(Nc1ccccn1)C1CCN(S(=O)(=O)c2ccc(Cl)cc2)CC1,7,1,0,3,-6,0
CC(=O)c1sc2nc(-c3ccco3)ccc2c1N,-32,-32,-8,19,-18,39*
CC(C)n1ncc2c(C(=O)Nc3ccc(S(N)(=O)=O)cc3)cc(C3CC3)nc21,7,-3,/,75*,-1,/
CC(C)N(C(=O)[C@H]1C[C@H](CC(=O)NCCN2CCOCC2)C(=O)N2CCc3c([nH]c4cc(CCC(=O)N(C)C)ccc34)[C@]12C)C(C)C,-3,-204,/,11,/,/
CC(=O)Nc1ccc(S(=O)(=O)Nc2ccc3c(c2)CCC3)cc1,9,5,-8,11,-14,35*
CSc1nsc(/C=C/Nc2ccc(O)cc2C)c1C#N,-15,-22,4,7,-4,69*
O=C(CCO)c1ccc(O)cc1,10,9,5,-23,2,37*
CCO[C@H]1c2c(ccc3ccc(=O)oc23)OC(C)(C)[C@H]1O,-6,-6,/,-2,/,/
CCc1ccc(S(=O)(=O)ON2C(=O)c3ccccc3C2=O)cc1,/,/,/,0,/,/
Cc1ccc(NC(=O)CSc2nnc(-c3ccco3)c(-c3ccco3)n2)cc1,-9,-22,-5,37,-2,37*

# Screening results (PubChem)
